The source made the active and inactive calls. Numbered stars: 1 amine (or outer) side, 2 acyl side, 3 side chain; on linkers, the order of the positions; unused ones are H or OH. Square brackets hold non-standard residues; d marks the D form. Peptide text beside a SMILES is read from it. X1 = CC1(C)SC[C@@H](C(=O)[*:2])N1[*:1]; Tle = CC(C)(C)[C@H](N)C(=O)O Bounds are passed on as bounds.

The test system of series [1] is Serum. Nature of the series: Drug metabolism in 25% human serum at 37 degC at 6 hrs. In kind it is ADME, cell-free. The essentials: (§1)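 Peptides were incubated in diluted human serum (25%) at 37 °C for up to 6 h. The amount of intact peptide remaining was monitored over time by HPLC.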
Series [2] in a line: Binding affinity to GST-calcineurin fusion protein substrate docking site (unknown origin) expressed in Escherichia coli BL21 cells by fluorescence anisotropy assay. More on the design: species or system Homo sapiens. The essentials: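 GST–CN fusion expressed in E. coli BL21, glutathione-Sepharose purified. FA read at ex 485/em 525 nm; KD from fitting FA versus CN concentration with correction for fluorophore–protein interaction.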
(In fluorescence polarisation assays a small probe gives low polarisation when free and higher when bound to something large.)

Series [3] in a line: Half life in 25% human serum at 37 degC. In kind it is ADME. The procedure, abridged:
as §1

Another series is filed under the species Homo sapiens. Put plainly: (§2) Inhibition of FITC-labelled […] binding to calcineurin (unknown origin) by modified fluorescence anisotropy assay.
Series [4] can be described thus: as §2. More on the design: species or system Homo sapiens.
For the next series, the system named is HeLa. Nature of the series: Inhibition of calcineurin in human HeLa cells assessed as blocked of GFP-NFAT translocation at 500 nM prior to ionomycin treatment by fluorescence based confocal microscopy in presence of ionomycin. Format: cell-based. The essentials:
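HeLa cells stably expressing GFP–NFAT1 pretreated with R11-conjugated peptide (500 nM), then stimulated with ionomycin. Time-lapse live-cell confocal imaging; increase in nuclear fluorescence after 10 min ionomycin compared with inhibitor-free control (100%). Mean ± SD from at least 30 cells; two-tailed t test.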

Series [5] concerns the target T1, Tyrosine-protein phosphatase non-receptor type 1 (Homo sapiens, UniProt P18031).
T1 sequence (P18031 whole entry): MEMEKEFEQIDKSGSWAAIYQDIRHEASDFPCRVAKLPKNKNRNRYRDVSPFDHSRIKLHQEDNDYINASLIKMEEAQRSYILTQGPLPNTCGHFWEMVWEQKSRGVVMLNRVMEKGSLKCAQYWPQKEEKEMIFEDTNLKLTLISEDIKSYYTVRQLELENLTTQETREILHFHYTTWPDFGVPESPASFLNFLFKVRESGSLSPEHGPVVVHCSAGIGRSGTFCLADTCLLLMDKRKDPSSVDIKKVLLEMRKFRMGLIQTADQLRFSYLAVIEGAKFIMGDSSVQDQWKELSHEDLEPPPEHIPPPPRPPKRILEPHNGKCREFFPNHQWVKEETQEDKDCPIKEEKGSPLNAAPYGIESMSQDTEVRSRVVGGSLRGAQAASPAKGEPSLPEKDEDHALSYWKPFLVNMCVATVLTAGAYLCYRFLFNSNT
Put plainly: Binding affinity to PTP1B (unknown origin).

Series [6] addresses Tyrosine-protein phosphatase non-receptor type 6 (Homo sapiens, UniProt P29350). Put plainly: Binding affinity to SHP1 (unknown origin).
For series [7], the target named is Growth factor receptor-bound protein 2 (Homo sapiens) (UniProt P62993). Put plainly: Binding affinity to SH2 domain of Grb2 (unknown origin).
Growth factor receptor-bound protein 2 (Homo sapiens), sequence (P62993 whole entry, looked up, the tested form may be a part): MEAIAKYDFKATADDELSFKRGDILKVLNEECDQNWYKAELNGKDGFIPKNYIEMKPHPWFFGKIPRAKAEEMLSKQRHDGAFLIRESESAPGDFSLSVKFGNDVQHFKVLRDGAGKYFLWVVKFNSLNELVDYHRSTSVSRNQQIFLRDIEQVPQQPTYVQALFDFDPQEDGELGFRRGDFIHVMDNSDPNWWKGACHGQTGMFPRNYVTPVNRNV
Series [8] deals with GTPase KRas (Homo sapiens), P01116 [G12V]. Put plainly: Binding affinity to K-Ras G12V mutant (unknown origin).
GTPase KRas (Homo sapiens), P01116 [G12V], sequence (P01116 whole entry G12V): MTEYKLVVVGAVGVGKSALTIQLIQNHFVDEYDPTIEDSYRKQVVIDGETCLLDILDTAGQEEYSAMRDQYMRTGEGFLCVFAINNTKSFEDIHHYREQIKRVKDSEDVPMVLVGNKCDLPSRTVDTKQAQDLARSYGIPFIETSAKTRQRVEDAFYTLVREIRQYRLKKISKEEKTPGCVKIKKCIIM
The next series addresses Albumin (Bos taurus, UniProt P02769). Nature of the series: Binding affinity to bovine serum albumin. Conditions: cattle, isolated protein. In kind it is ADME.
Series [9] relates to Serum. Nature of the series: Drug metabolism in 25% human serum assessed as compound remaining at 37 degC. In kind it is ADME, cell-free. The essentials:
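Peptide incubated in human serum diluted to 25% at 37 °C; remaining intact peptide quantified by HPLC over time up to 6 h.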

Albumin, sequence (P02769 whole entry): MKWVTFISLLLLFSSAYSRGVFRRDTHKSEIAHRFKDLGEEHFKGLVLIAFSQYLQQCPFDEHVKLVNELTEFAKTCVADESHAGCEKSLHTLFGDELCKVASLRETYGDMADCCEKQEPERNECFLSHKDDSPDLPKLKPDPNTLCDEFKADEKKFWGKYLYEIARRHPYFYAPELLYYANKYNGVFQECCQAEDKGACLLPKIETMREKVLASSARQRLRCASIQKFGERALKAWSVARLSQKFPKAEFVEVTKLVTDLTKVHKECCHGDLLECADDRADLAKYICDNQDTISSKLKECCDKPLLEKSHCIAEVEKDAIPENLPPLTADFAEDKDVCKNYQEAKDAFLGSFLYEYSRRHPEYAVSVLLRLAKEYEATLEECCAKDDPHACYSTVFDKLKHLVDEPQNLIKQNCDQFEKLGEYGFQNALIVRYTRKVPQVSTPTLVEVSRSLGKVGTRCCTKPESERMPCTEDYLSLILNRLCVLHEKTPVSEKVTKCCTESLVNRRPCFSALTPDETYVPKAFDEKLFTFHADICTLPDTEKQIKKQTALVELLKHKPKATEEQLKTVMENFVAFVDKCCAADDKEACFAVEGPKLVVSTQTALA
Tyrosine-protein phosphatase non-receptor type 6, sequence (P29350 whole entry, the tested form may be a part): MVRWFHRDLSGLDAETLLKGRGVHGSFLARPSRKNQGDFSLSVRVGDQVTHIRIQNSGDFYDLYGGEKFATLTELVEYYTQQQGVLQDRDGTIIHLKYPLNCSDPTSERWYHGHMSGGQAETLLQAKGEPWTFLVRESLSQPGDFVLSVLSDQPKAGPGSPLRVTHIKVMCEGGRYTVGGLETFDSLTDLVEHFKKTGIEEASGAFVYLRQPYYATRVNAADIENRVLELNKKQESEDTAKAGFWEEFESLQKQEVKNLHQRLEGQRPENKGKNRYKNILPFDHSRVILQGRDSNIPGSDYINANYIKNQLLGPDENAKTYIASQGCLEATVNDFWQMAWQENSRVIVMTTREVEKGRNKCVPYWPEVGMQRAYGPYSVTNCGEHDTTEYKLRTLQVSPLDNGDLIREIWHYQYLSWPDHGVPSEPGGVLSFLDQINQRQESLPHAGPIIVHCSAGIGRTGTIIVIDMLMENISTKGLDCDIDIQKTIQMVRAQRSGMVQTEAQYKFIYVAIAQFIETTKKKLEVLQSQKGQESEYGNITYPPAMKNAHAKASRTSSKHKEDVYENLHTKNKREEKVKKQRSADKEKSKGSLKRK

In general, Kd refers to the concentration at which binding is half-saturated. As usually defined, the half-life is the time needed for the level to fall by half in the phase considered. Read a high half-life as slow decline. As a reminder, the inhibition is the share of the control response that was lost under treatment. The IC50 is the concentration needed to halve the response being measured. Consider `CC[C@H](C)[C@H](NC(=O)[C@@H](NC(=O)[C@@H]1CCCN1C(=O)[C@H](Cc1cnc[nH]1)NC(=O)[C@@H]1CCCN1C(=O)CN)C(C)C)C(=O)N[C@H](C(=O)N[C@H](C(=O)N[C@H](C(=O)NCC(=O)N1CCC[C@H]1C(=O)N[C@@H](Cc1cnc[nH]1)C(=O)N[C@@H](CCC(=O)O)C(=O)N[C@@H](CCC(=O)O)C(=O)O)C(C)O)[C@@H](C)CC)C(C)C` (stereo not given in full), for which the Stability entry in the series with Serum [1] is listed as “Unstable”. In addition, the Kd in [2] amounted to 0.477 µM. The half-life in series [3] was 1 h. The inhibition result in the series listed under Homo sapiens is “Dose-dependent effect”. For the same compound, in series [4], the concentration for half-maximal inhibition (IC50) worked out at 4.1 µM.

As for `CCCOC(=O)CNC(=O)[C@H](CCC(=O)O)NC(=O)[C@H](CCC(=O)O)NC(=O)[C@H](Cc1cnc[nH]1)NC(=O)[C@@H]1CSC(C)(C)N1C(=O)CNC(=O)[C@@H](NC(=O)[C@@H](NC(=O)[C@@H](NC(=O)[C@@H](NC(=O)[C@@H](NC(=O)[C@@H]1CCCN1C(=O)[C@H](Cc1cnc[nH]1)NC(=O)[C@@H]1CCCN1C(=O)CNC(=O)CCSSC[C@H](NC(=O)[C@H](CCCNC(=N)N)NC(=O)[C@H](CCCNC(=N)N)NC(=O)[C@H](CCCNC(=N)N)NC(=O)[C@H](CCCNC(=N)N)NC(=O)[C@H](CCCNC(=N)N)NC(=O)[C@H](CCCNC(=N)N)NC(=O)[C@H](CCCNC(=N)N)NC(=O)[C@H](CCCNC(=N)N)NC(=O)[C@H](CCCNC(=N)N)NC(=O)[C@H](CCCNC(=N)N)NC(=O)[C@H](CCCNC(=N)N)NC(C)=O)C(N)=O)C(C)(C)C)[C@@H](C)CC)C(C)(C)C)[C@@H](C)CC)[C@@H](C)O`, in the series with HeLa, the inhibition came out at 95%.

For `CC[C@H](C)[C@H](NC(=O)[C@@H](NC(=O)[C@@H](NC(=O)[C@@H](NC(=O)[C@@H]1CCCN1C(=O)[C@H](Cc1cnc[nH]1)NC(=O)[C@@H]1CCCN1C(=O)CN)C(C)(C)C)[C@@H](C)CC)C(C)(C)C)C(=O)N[C@H](C(=O)NCC(=O)N1CCC[C@H]1C(=O)N[C@@H](Cc1cnc[nH]1)C(=O)N[C@@H](CCC(=O)O)C(=O)N[C@@H](CCC(=O)O)C(=O)O)[C@@H](C)O` (H-GPHP[Tle]I[Tle]ITGPHEE-OH), the Kd in [2] came out at 0.043 µM. Also, in the series listed under Homo sapiens, the inhibition entry was “Dose-dependent effect”. Moreover, in [4], the IC50 is 0.28 µM.

For the compound `CC[C@H](C)[C@H](NC(=O)[C@@H](NC(=O)[C@@H](NC(=O)[C@@H](NC(=O)[C@@H]1CCCN1C(=O)[C@H](Cc1cnc[nH]1)NC(=O)[C@@H]1CCCN1C(=O)CN)C(C)(C)C)[C@@H](C)CC)C(C)(C)C)C(=O)N[C@H](C(=O)NCC(=O)N1[C@H](C(=O)N[C@@H](Cc2cnc[nH]2)C(=O)N[C@@H](CCC(=O)O)C(=O)N[C@@H](CCC(=O)O)C(=O)O)CSC1(C)C)[C@@H](C)O` (H-GPHP[Tle]I[Tle]ITG[X1]HEE-OH), the Kd in series [5] was 9 µM; in [6] it was greater than 15 µM; in series [2], 0.0026 µM. Also, the result in series [7] and in series [8] was inactive. The Activity entry at Albumin is given as “Not Active”. Moreover, in the series on Serum [9], the Stability is 60%. For the same compound, the inhibition entry was “Dose-dependent effect” in the series filed under Homo sapiens and 95% with HeLa. Besides, the IC50 in [4] was found to be 0.11 µM.

On to H-GPHAVAVAAGPHEE-OH, for which, in [2], the dissociation constant Kd was greater than 200 µM.
